# Measurements reported in ChEMBL document CHEMBL1125428, “Development of 2,3-dihydro-6-(3-phenoxypropyl)-2-(2-phenylethyl)-5-benzofuranol (L-670,630) as a potent and orally active inhibitor of 5-lipoxygenase” (J Med Chem, 1992).
# Assays:
# Rattus norvegicus [1] = assay: Total radioactivity in tissues of male sd rats dosed intravenously with H-labeled compound at 21 mg/kg after 2 min in plasma; type: functional; conditions: route intravenous
# Rattus norvegicus [2] = assay: Total radioactivity in tissues of male sd rats dosed intravenously with H-labeled compound at 21 mg/kg after 4 hr in lung; type: functional; conditions: route intravenous
# Outline: (§1)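 ³H label in the phenoxy ring, dissolved in PEG-400, specific activity 3.96 μCi/mg, given iv via femoral vein at 21 mg/kg to male Sprague-Dawley rats. Animals were killed at 2, 10, 30 min, 1, 2 and 4 h. Tissues from each group were pooled and homogenized, and total radioactivity was measured by combustion, averaged over duplicate combustions. Results are expressed as μg equiv/g. Two or three rats were used per time point.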
# Rattus norvegicus [3] = assay: Total radioactivity in tissues of male sd rats dosed intravenously with H-labeled compound at 21 mg/kg after 2 hr in kidney; type: functional; conditions: route intravenous
# Outline: (§2)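 Male Sprague-Dawley rats given ³H compound iv via femoral vein in PEG-400, 21 mg/kg, 3.96 μCi/mg. Killed at 2, 10, 30 min, 1, 2 and 4 h. Total radioactivity measured by combustion of composited tissue homogenates, in duplicate. Two or three rats per time point, one at 10 and 30 min.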
# Rattus norvegicus [4] = assay: Total radioactivity in tissues of male sd rats dosed intravenously with H-labeled compound at 21 mg/kg after 10 min in kidney; type: functional; conditions: route intravenous; outline: as §2
# Rattus norvegicus [5] = assay: Total radioactivity in tissues of male sd rats dosed intravenously with H-labeled compound at 21 mg/kg after 30 min in kidney; type: functional; conditions: route intravenous; outline: as §2
# Rattus norvegicus [6] = assay: Total radioactivity in tissues of male sd rats dosed intravenously with H-labeled compound at 21 mg/kg after 10 min in plasma; type: functional; conditions: route intravenous
# Canis familiaris = species: Canis familiaris; assay: Effect on methemoglobin formation in canine venous blood containing heparin; type: functional, Canis lupus familiaris
# Rattus norvegicus [7] = assay: Amount of radioactivity elute with H-labeled at 21 mg/kg after 1 hr using RP-HPLC. at a dose of 2.02 ug/g in lung of male sd rat.
# Rattus norvegicus [8] = assay: Total radioactivity in tissues of male sd rats dosed orally with H-labeled compound at 21 mg/kg after 4 hr in lung; type: functional; conditions: route oral
# Outline: (§3)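 Male Sprague-Dawley rats received ³H-labelled drug (phenoxy ring, 3.96 μCi/mg) in PEG-400 by gavage at 21 mg/kg. Animals were killed at 5, 15, 30 min and at 1, 2, 4, 24 and 48 h. Homogenates were pooled per group, and total radioactivity was measured as the mean of duplicate combustions, in μg equiv/g. Two or three rats were used per point, except one rat at 24 and 48 h.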
# Rattus norvegicus [9] = assay: Total radioactivity in tissues of male sd rats dosed orally with H-labeled compound at 21 mg/kg after 30 min in liver; type: functional; conditions: route oral; outline: as §3
# Rattus norvegicus [10] = assay: Total radioactivity in tissues of male sd rats dosed orally with H-labeled compound at 21 mg/kg after 15 min in plasma; type: functional; conditions: route oral; outline: as §3
# Rattus norvegicus [11] = species: Rattus norvegicus; assay: Effective dose against antigen induced dyspnea in hyperactive inbred rat at a dose of […]; type: functional
# Rattus norvegicus [12] = assay: Total radioactivity in tissues of male sd rats dosed orally with H-labeled compound at 21 mg/kg after 1 hr in liver; type: functional; conditions: route oral; outline: as §3
# Rattus norvegicus [13] = assay: % compound was determined by the amount of radioactivity elute with H-labeled at 21 mg/kg after 5 min using RP-HPLC. at a dose of 380 ug/g in lung of male sd rat.; type: functional
# Rattus norvegicus [14] = assay: Total radioactivity in tissues of male sd rats dosed intravenously with H-labeled compound at 21 mg/kg after 10 min in liver; type: functional; conditions: route intravenous; outline: as §2
# Rattus norvegicus [15] = assay: Total radioactivity in tissues of male sd rats dosed intravenously with H-labeled compound at 21 mg/kg after 4 hr in plasma; type: functional; conditions: route intravenous; outline: as §1
# Rattus norvegicus [16] = assay: Total radioactivity in tissues of male sd rats dosed intravenously with H-labeled compound at 21 mg/kg after 10 min in lung; type: functional; conditions: route intravenous; outline: as §2
# Rattus norvegicus [17] = assay: Total radioactivity in tissues of male sd rats dosed intravenously with H-labeled compound at 21 mg/kg after 30 min in lung; type: functional; conditions: route intravenous; outline: as §2
# Rattus norvegicus [18] = assay: Total radioactivity in tissues of male sd rats dosed intravenously with H-labeled compound at 21 mg/kg after 1 hr in liver; type: functional; conditions: route intravenous; outline: as §2
# Rattus norvegicus [19] = assay: Total radioactivity in tissues of male sd rats dosed orally with H-labeled compound at 21 mg/kg after 15 min in kidney; type: functional; conditions: route oral; outline: as §3
# Rattus norvegicus [20] = assay: Total radioactivity in tissues of male sd rats dosed orally with H-labeled compound at 21 mg/kg after 24 hr r in lung; type: functional; conditions: route oral; outline: as §3
# Rattus norvegicus [21] = assay: Total radioactivity in tissues of male sd rats dosed orally with H-labeled compound at 21 mg/kg after 5 min in plasma; type: functional; conditions: route oral; outline: as §3
# Rattus norvegicus [22] = assay: Percentage inhibition against antigen induced dyspnea in hyperactive inbred rat at a dose of 0.05 mg/kg; type: functional
# Outline: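 Inbred hyperreactive rats, six per group, dosed po 2 h before aerosol ovalbumin challenge, with drug suspension or vehicle (0.4% Methocel/0.5% Tween 80, 10 mL/kg). Methysergide 3 mg/kg iv given 5 min before antigen. Dyspnea duration recorded by pneumotachograph. % inhibition of duration is relative to vehicle controls. Student's t test used; ED50 from linear regression.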
# Rattus norvegicus [23] = assay: Total radioactivity in tissues of male sd rats dosed intravenously with H-labeled compound at 21 mg/kg after 2 hr in lung; type: functional; conditions: route intravenous; outline: as §2
# Rattus norvegicus [24] = assay: Total radioactivity in tissues of male sd rats dosed intravenously with H-labeled compound at 21 mg/kg after 30 min in plasma; type: functional; conditions: route intravenous
# Rattus norvegicus [25] = assay: Total radioactivity in tissues of male sd rats dosed intravenously with H-labeled compound at 21 mg/kg after 30 min in liver; type: functional; conditions: route intravenous; outline: as §2
# Rattus norvegicus [26] = assay: Total radioactivity in tissues of male sd rats dosed orally with H-labeled compound at 21 mg/kg after 48 hr in lung; type: functional; conditions: route oral; outline: as §3
# Rattus norvegicus [27] = assay: Total radioactivity in tissues of male sd rats dosed orally with H-labeled compound at 21 mg/kg after 1 hr in lung; type: functional; conditions: route oral; outline: as §3
# Rattus norvegicus [28] = assay: Total radioactivity in tissues of male sd rats dosed intravenously with H-labeled compound at 21 mg/kg after 1 hr in kidney; type: functional; conditions: route intravenous; outline: as §2
# Rattus norvegicus [29] = assay: Total radioactivity in tissues of male sd rats dosed orally with H-labeled compound at 21 mg/kg after 5 min in lung; type: functional; conditions: route oral; outline: as §3
# Rattus norvegicus [30] = assay: Total radioactivity in tissues of male sd rats dosed orally with H-labeled compound at 21 mg/kg after 30 min in plasma; type: functional; conditions: route oral; outline: as §3
# Rattus norvegicus [31] = assay: Total radioactivity in tissues of male sd rats dosed orally with H-labeled compound at 21 mg/kg after 5 min in liver; type: functional; conditions: route oral; outline: as §3
# Rattus norvegicus [32] = assay: Total radioactivity in tissues of male sd rats dosed orally with H-labeled compound at 21 mg/kg after 5 min in kidney; type: functional; conditions: route oral; outline: as §3
# Rattus norvegicus [33] = assay: Total radioactivity in tissues of male sd rats dosed orally with H-labeled compound at 21 mg/kg after 48 hr in kidney; type: functional; conditions: route oral; outline: as §3
# Rattus norvegicus [34] = assay: Total radioactivity in tissues of male sd rats dosed orally with H-labeled compound at 21 mg/kg after 24 hr r in kidney; type: functional; conditions: route oral; outline: as §3
# Rattus norvegicus [35] = assay: Total radioactivity in tissues of male sd rats dosed intravenously with H-labeled compound at 21 mg/kg after 4 hr in liver; type: functional; conditions: route intravenous; outline: as §1
# Rattus norvegicus [36] = assay: Total radioactivity in tissues of male sd rats dosed orally with H-labeled compound at 21 mg/kg after 48 hr in plasma; type: functional; conditions: route oral; outline: as §3
# Rattus norvegicus [37] = assay: Total radioactivity in tissues of male sd rats dosed intravenously with H-labeled compound at 21 mg/kg after 2 min in liver; type: functional; conditions: route intravenous; outline: as §2
structure (smiles),measurement,setting,value
Oc1cc2c(cc1CCCOc1ccccc1)OC(CCc1ccccc1)C2 (stereo not drawn),Total radioactivity,Rattus norvegicus [1],10.34 ug equiv g-1
same,Total radioactivity,Rattus norvegicus [2],5 ug equiv g-1
same,Total radioactivity,Rattus norvegicus [3],1.24 ug equiv g-1
same,Total radioactivity,Rattus norvegicus [4],54.13 ug equiv g-1
same,Total radioactivity,Rattus norvegicus [5],22.75 ug equiv g-1
same,Total radioactivity,Rattus norvegicus [6],9.65 ug equiv g-1
same,Formation,Canis familiaris,4%
same,Activity,Rattus norvegicus [7],56.3%
same,Total radioactivity,Rattus norvegicus [8],1.74 ug equiv g-1
same,Total radioactivity,Rattus norvegicus [9],3.92 ug equiv g-1
same,Total radioactivity,Rattus norvegicus [10],1.08 ug equiv g-1
same,ED50 at […],Rattus norvegicus [11],0.06 mg/kg
same,Total radioactivity,Rattus norvegicus [12],10.93 ug equiv g-1
same,Activity,Rattus norvegicus [13],80.4%
same,Total radioactivity,Rattus norvegicus [14],143.94 ug equiv g-1
same,Total radioactivity,Rattus norvegicus [15],1.18 ug equiv g-1
same,Total radioactivity,Rattus norvegicus [16],75.08 ug equiv g-1
same,Total radioactivity,Rattus norvegicus [17],56.91 ug equiv g-1
same,Total radioactivity,Rattus norvegicus [18],26.77 ug equiv g-1
same,Total radioactivity,Rattus norvegicus [19],5.5 ug equiv g-1
same,Total radioactivity,Rattus norvegicus [20],0.1 ug equiv g-1
same,Total radioactivity,Rattus norvegicus [21],7.74 ug equiv g-1
same,inhibition in vivo at 0.05 mg/kg,Rattus norvegicus [22],50%
same,Total radioactivity,Rattus norvegicus [23],1.6 ug equiv g-1
same,Total radioactivity,Rattus norvegicus [24],5.81 ug equiv g-1
same,Total radioactivity,Rattus norvegicus [25],41.11 ug equiv g-1
same,Total radioactivity,Rattus norvegicus [26],0.09 ug equiv g-1
same,Total radioactivity,Rattus norvegicus [27],3.58 ug equiv g-1
same,Total radioactivity,Rattus norvegicus [28],11.78 ug equiv g-1
same,Total radioactivity,Rattus norvegicus [29],473.13 ug equiv g-1
same,Total radioactivity,Rattus norvegicus [30],1.09 ug equiv g-1
same,Total radioactivity,Rattus norvegicus [31],12.12 ug equiv g-1
same,Total radioactivity,Rattus norvegicus [32],9.12 ug equiv g-1
same,Total radioactivity,Rattus norvegicus [33],0.03 ug equiv g-1
same,Total radioactivity,Rattus norvegicus [34],0.15 ug equiv g-1
same,Total radioactivity,Rattus norvegicus [35],9.87 ug equiv g-1
same,Total radioactivity,Rattus norvegicus [36],0.82 ug equiv g-1
same,Total radioactivity,Rattus norvegicus [37],142.77 ug equiv g-1
